These results are taken from ChEMBL document CHEMBL1151705, “Novel azalides derived from 16-membered macrolides. Part II: Isolation of the linear 9-formylcarboxylic acid and its sequential macrocyclization with an amino alcohol or an azidoamine” (2008).

Holding throughout (format): functional
Test [1] has as its system Staphylococcus aureus. The test is described as follows: Antimicrobial activity against drug-susceptible Staphylococcus aureus 209P JC-1 after 20 hrs by agar dilution method. As to conditions: Staphylococcus aureus, 209P, 20 h; read-out: MIC. An outline of the steps: (§1)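 Agar dilution MIC. S. aureus seed culture was grown in sensitivity test broth. Cell suspension (about 10⁶ CFU/ml) was inoculated onto sensitivity disk agar with 5% horse blood and incubated at 37 °C for 20 h. MIC was the lowest drug concentration that prevented visible growth.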
A general note: In agar dilution the substance is mixed into plates at graded concentrations.

Test [2] relates to Streptococcus pneumoniae. The test is described as follows: Antimicrobial activity against drug-susceptible Streptococcus pneumoniae 2 after 20 hrs by agar dilution method. To be noted: Streptococcus pneumoniae, 20 h; read-out: MIC. The gist of the method: (§2)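 Streptococci, H. influenzae and M. catarrhalis were precultured on blood agar plates. Suspensions of about 10⁶ CFU/ml were inoculated onto sensitivity disk agar supplemented with 5% horse blood and incubated at 37 °C for 20 h. MIC was read as the lowest drug concentration with no visible growth.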

The test system of test [3] is Streptococcus pneumoniae. Put plainly: Antimicrobial activity against Streptococcus pneumoniae 5 constitutively expressing ermB/mefA after 20 hrs by agar dilution method. To be noted: Streptococcus pneumoniae, 20 h; read-out: MIC. An outline of the steps:
as §2

Test [4] relates to Moraxella catarrhalis. Put plainly: Antimicrobial activity against drug-susceptible Moraxella catarrhalis 1 after 20 hrs by agar dilution method. As to conditions: Moraxella catarrhalis, 20 h; read-out: MIC. An outline of the steps:
as §2

The test system of test [5] is Streptococcus pneumoniae. Put plainly: Antimicrobial activity against Streptococcus pneumoniae 6 constitutively expressing ermB after 20 hrs by agar dilution method. To be noted: Streptococcus pneumoniae, 20 h; read-out: MIC. The gist of the method:
as §2

The subject of test [6] is Haemophilus influenzae. The test is described as follows: Antimicrobial activity against drug-susceptible Haemophilus influenzae 1 after 20 hrs by agar dilution method. To be noted: Haemophilus influenzae, 20 h; read-out: MIC. An outline of the steps: as §2
The subject of test [7] is Staphylococcus aureus. The test is described as follows: Antimicrobial activity against drug-susceptible Staphylococcus aureus 2 after 20 hrs by agar dilution method. As to conditions: Staphylococcus aureus, 20 h; read-out: MIC. An outline of the steps: as §1
Test [8] deals with Staphylococcus aureus. The test is described as follows: Antimicrobial activity against Staphylococcus aureus 6 expressing inducible ermB after 20 hrs by agar dilution method. An outline of the steps: as §1
Test [9] relates to Haemophilus influenzae. Put plainly: Antimicrobial activity against drug-susceptible Haemophilus influenzae 4 after 20 hrs by agar dilution method. As to conditions: Haemophilus influenzae, 20 h; read-out: MIC. The gist of the method: as §2
In test [10] the test system is Streptococcus pneumoniae. The test is described as follows: Antimicrobial activity against Streptococcus pneumoniae 8 expressing inducible ermB after 20 hrs by agar dilution method. To be noted: Streptococcus pneumoniae, 20 h; read-out: MIC. The gist of the method: as §2
In test [11] the test system is Streptococcus pneumoniae. The test is described as follows: Antimicrobial activity against Streptococcus pneumoniae 10 expressing mefA after 20 hrs by agar dilution method. As to conditions: Streptococcus pneumoniae, 20 h; read-out: MIC. An outline of the steps:
as §2

The test system of test [12] is Streptococcus pneumoniae. The test is described as follows: Antimicrobial activity against drug-susceptible Streptococcus pneumoniae DP1 Type1 after 20 hrs by agar dilution method. As to conditions: Streptococcus pneumoniae, 20 h; read-out: MIC. An outline of the steps: as §2
Test [13] has as its system Streptococcus pyogenes. Put plainly: Antimicrobial activity against Streptococcus pyogenes 2 constitutively expressing ermB after 20 hrs by agar dilution method. An outline of the steps: as §2
The test system of test [14] is Streptococcus pneumoniae. Put plainly: Antimicrobial activity against Streptococcus pneumoniae 9 expressing mefA after 20 hrs by agar dilution method. To be noted: Streptococcus pneumoniae, 20 h; read-out: MIC. An outline of the steps:
as §2

The subject of test [15] is Haemophilus influenzae. The test is described as follows: Antimicrobial activity against drug-susceptible Haemophilus influenzae 2 after 20 hrs by agar dilution method. As to conditions: Haemophilus influenzae, 20 h; read-out: MIC. An outline of the steps:
as §2

Test [16] deals with Streptococcus pyogenes. Put plainly: Antimicrobial activity against Streptococcus pyogenes 3 expressing mefA after 20 hrs by agar dilution method. As to conditions: Streptococcus pyogenes, 20 h; read-out: MIC. The gist of the method:
as §2

Test [17] has as its system Moraxella catarrhalis. The test is described as follows: Antimicrobial activity against drug-susceptible Moraxella catarrhalis 2 after 20 hrs by agar dilution method. To be noted: Moraxella catarrhalis, 20 h; read-out: MIC. An outline of the steps:
as §2

For test [18], the system named is Staphylococcus aureus. Put plainly: Antimicrobial activity against Staphylococcus aureus 4 constitutively expressing ermA after 20 hrs by agar dilution method. The gist of the method:
as §1

In test [19] the test system is Streptococcus pneumoniae. Put plainly: Antimicrobial activity against Streptococcus pneumoniae 7 expressing inducible ermB after 20 hrs by agar dilution method. To be noted: Streptococcus pneumoniae, 20 h; read-out: MIC. An outline of the steps: as §2
Test [20] concerns Streptococcus pyogenes. The test is described as follows: Antimicrobial activity against drug-susceptible Streptococcus pyogenes 1 after 20 hrs by agar dilution method. As to conditions: Streptococcus pyogenes, 20 h; read-out: MIC. The gist of the method: as §2
For test [21], the system named is Haemophilus influenzae. Put plainly: Antimicrobial activity against drug-susceptible Haemophilus influenzae 3 after 20 hrs by agar dilution method. As to conditions: Haemophilus influenzae, 20 h; read-out: MIC. An outline of the steps: as §2
For test [22], the system named is Staphylococcus aureus. The test is described as follows: Antimicrobial activity against Staphylococcus aureus 5 expressing inducible ermB after 20 hrs by agar dilution method. As to conditions: Staphylococcus aureus, 20 h; read-out: MIC. An outline of the steps:
as §1

In test [23] the test system is Staphylococcus aureus. Put plainly: Antimicrobial activity against drug-susceptible Staphylococcus aureus 3 after 20 hrs by agar dilution method. To be noted: Staphylococcus aureus, 20 h; read-out: MIC. The gist of the method:
as §1

Converted amounts (≈) assume the structure as drawn.

For the compound `CCC(=O)O[C@@H]1CC(=O)NCCCN(CCCc2ccnc3ccccc23)C[C@H](O)[C@H](C)C[C@H](CC=O)[C@H](O[C@@H]2O[C@H](C)[C@@H](O)[C@H](N(C)C)[C@H]2O)[C@H]1OC`, the MIC in [1] was 64 µg/mL (≈ 84.3 µM); in test [2], 16 µg/mL (≈ 21.1 µM); in test [3], over 128 µg/mL; in [4] it was 8 µg/mL (≈ 10.5 µM); in test [5] it was over 128 µg/mL; in test [6], 64 µg/mL (≈ 84.3 µM). The MIC in test [7] is 32 µg/mL (≈ 42.2 µM); in [8], 64 µg/mL (≈ 84.3 µM); in [9] it was 128 µg/mL (≈ 169 µM); in [10], over 128 µg/mL; in test [11], 32 µg/mL (≈ 42.2 µM); in test [12], 16 µg/mL (≈ 21.1 µM). Further, the MIC is over 128 µg/mL in test [13]; 32 µg/mL (≈ 42.2 µM) in [14]; 8 µg/mL (≈ 10.5 µM) in test [15]; 128 µg/mL (≈ 169 µM) in test [16]; 8 µg/mL (≈ 10.5 µM) in test [17]; over 128 µg/mL in test [18]. Besides, the MIC was over 128 µg/mL in [19]; 16 µg/mL (≈ 21.1 µM) in test [20]; 64 µg/mL (≈ 84.3 µM) in test [21]; 64 µg/mL (≈ 84.3 µM) in test [22]; 64 µg/mL (≈ 84.3 µM) in [23].

`CCOC(=O)[C@H]1[C@H](C)O[C@@H](O[C@H]2[C@H](N(C)C)[C@@H](O)[C@H](O[C@H]3[C@@H](CC=O)C[C@@H](C)[C@@H](O)CN(CCCc4ccnc5ccccc45)CCCNC(=O)C[C@@H](OC(=O)CC)[C@@H]3OC)O[C@@H]2C)C[C@@]1(C)O`: the MIC in [1] is 0.5 µg/mL (≈ 0.521 µM); in [2] it was 0.13 µg/mL (≈ 0.136 µM); in test [3], over 128 µg/mL; in test [4], 2 µg/mL (≈ 2.09 µM); in test [5], over 128 µg/mL; in test [6] it was 16 µg/mL (≈ 16.7 µM). The MIC turned out to be 1 µg/mL (≈ 1.04 µM) in [7]; 0.5 µg/mL (≈ 0.521 µM) in test [8]; 8 µg/mL (≈ 8.34 µM) in [9]; 16 µg/mL (≈ 16.7 µM) in [10]; 0.13 µg/mL (≈ 0.136 µM) in test [11]; 0.06 µg/mL (≈ 0.0626 µM) in test [12]. The MIC was over 128 µg/mL in test [13]; 0.13 µg/mL (≈ 0.136 µM) in test [14]; 1 µg/mL (≈ 1.04 µM) in test [15]; 1 µg/mL (≈ 1.04 µM) in test [16]; 1 µg/mL (≈ 1.04 µM) in test [17]; over 128 µg/mL in [18]. Also, the MIC in test [19] is 16 µg/mL (≈ 16.7 µM); in test [20], 0.25 µg/mL (≈ 0.261 µM); in test [21], 4 µg/mL (≈ 4.17 µM); in [22] it was 0.5 µg/mL (≈ 0.521 µM); in test [23], 0.5 µg/mL (≈ 0.521 µM).

Regarding `CCOC(=O)[C@H]1[C@H](C)O[C@@H](O[C@H]2[C@H](N(C)C)[C@@H](O)[C@H](O[C@H]3[C@@H](CC=O)C[C@@H](C)[C@@H](O)CN(CCCc4ccnc5ccccc45)CC[C@@H](C)OC(=O)C[C@@H](OC(=O)CC)[C@@H]3OC)O[C@@H]2C)C[C@@]1(C)OC(C)=O`, the MIC was 0.13 µg/mL (≈ 0.128 µM) in test [1]; 0.06 µg/mL (≈ 0.059 µM) in test [2]; over 128 µg/mL in test [3]; 0.25 µg/mL (≈ 0.246 µM) in test [4]; over 128 µg/mL in [5]; 16 µg/mL (≈ 15.7 µM) in test [6]. The MIC in test [7] turned out to be 0.5 µg/mL (≈ 0.492 µM); in test [8] it was 0.25 µg/mL (≈ 0.246 µM); in test [9], 8 µg/mL (≈ 7.87 µM); in test [10], 8 µg/mL (≈ 7.87 µM); in [11] it was 0.13 µg/mL (≈ 0.128 µM); in [12] it was 0.06 µg/mL (≈ 0.059 µM). Further, the MIC in [13] was over 128 µg/mL; in test [14], 0.13 µg/mL (≈ 0.128 µM); in test [15], 1 µg/mL (≈ 0.984 µM); in [16], 0.13 µg/mL (≈ 0.128 µM); in [17] it was 0.25 µg/mL (≈ 0.246 µM); in test [18] it was over 128 µg/mL. The MIC worked out at 4 µg/mL (≈ 3.94 µM) in [19]; 0.06 µg/mL (≈ 0.059 µM) in test [20]; 8 µg/mL (≈ 7.87 µM) in [21]; 0.13 µg/mL (≈ 0.128 µM) in test [22]; 0.25 µg/mL (≈ 0.246 µM) in test [23].
